The list is not random: actives were taken first. Their share in the collection is about 1.4%.
Casp6 inh: inhibitors of human caspase-6 | P55212 | purified caspase-6, Z-VEID-R110 cleavage fluorescence | inhibition, % at 12.5 µM | 350,000 compounds, 0.53% hits;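 active = mean inhibition across replicates at least about 35%, with every replicate also reaching that limit, limit read from the data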
Target sequence (P55212 24-179 limits assumed): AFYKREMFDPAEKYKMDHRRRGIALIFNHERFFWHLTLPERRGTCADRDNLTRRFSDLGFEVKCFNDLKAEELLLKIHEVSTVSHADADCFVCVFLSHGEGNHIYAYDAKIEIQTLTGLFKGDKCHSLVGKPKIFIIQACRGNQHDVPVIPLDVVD
Target sequence (P55212 194-293 limits assumed): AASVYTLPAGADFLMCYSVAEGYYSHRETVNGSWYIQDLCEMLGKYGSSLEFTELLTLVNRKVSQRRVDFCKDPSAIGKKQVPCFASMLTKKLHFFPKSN
Myeloid diff MLP: compounds promoting myeloid differentiation | ER-HoxA9 myeloid progenitors, lysozyme-GFP differentiation, flow cytometry | calls only at 10 µM | 360,000 compounds, 1% hits | AID 624256;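 active = normalized GFP-positive differentiation at or above the plate's own cutoff, the solvent-only control mean plus 3 SD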;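 note: cells exposed to compound for four days before flow analysis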
T cell modulator: T cell immune modulators affecting CD8 T cell-vesicle binding; response (vesicle binding), % at 7 µM; AID 2052; 330,000 compounds, 0.068% hits; 2C CD8+ T cell-vesicle binding, flow cytometry; hits give low values;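 active = response, share of CD8 T cells binding vesicles, and their 90th percentile fluorescence all below set limits, cut at about 80% in these data, passing the limit was not always enough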;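 note: values below 100% mean blocked vesicle binding to the CD8+ T cells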
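Assay system: 2C TCR transgenic mouse naive CD8+ T cells, MACS-purified | Read-out: CD8+ gate FL2 mean fluorescence as % of same-row positive control | Signal: High-throughput flow cytometry with anti-B7-1 and anti-CD8 staining | Timing: Binding step 1.5 h, 37 °C, antibody labelling 20 min, ice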
Vif inh: blocks HIV Vif function | HEK293T cells, Vif self-association by quenched fluorescence, imaging, 24 h | inhibition, % at 7.49 µM | 340,000 compounds, 0.35% hits; in the data active = inhibition above about 50%, passing the limit was not always enough
Myeloid diff: promotes myeloid progenitor differentiation; 2,300 compounds, 2% hits; AID 651706; shares compounds with Myeloid diff MLP; ER-HoxA9 myeloid progenitors, GFP/Mac1 double-positive flow; calls only;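 active = share of green or green-and-red cells above 9 and 9% in run 1 or 4 and 3% in run 2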
GFP autofluor: compound fluorescence in myeloid differentiation counter-screen; shares compounds with Myeloid diff MLP; ER-HoxA9 myeloid progenitors, no estrogen, GFP autofluorescence flow cytometry; vehicle wells 0%, positive control 100%; fluorescence response, % (concentration not given with the values); 2,300 compounds, 7.4% hits; AID 651707;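 active = over 5% cells positive for green fluorescent reporter, or over 2% positive for both it and APC stain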
Calls only; - = inactive; . = no result given; + = active, no number.

SMILES	Casp6 inh	Myeloid diff MLP	T cell modulator	Vif inh	Myeloid diff	GFP autofluor
Cc1ccc(NC(=O)CSCC(=O)NCc2cccc(C(F)(F)F)c2)cc1	-	+	-	-	-	-
O=C1COc2ccc(C(=O)c3ccccc3C(=O)NCc3ccco3)cc2N1	.	-	-	-	.	.
C1CCC2(CC1)C1=C(CCCC1)Nc1nnnn12	.	+	-	-	-	-
COc1ccccc1NC(=O)Nc1nc(C(N)Cc2ccc(C(F)(F)F)cc2)cs1 (centres undefined)	-	-	.	-	.	.
CCOc1ccccc1CN(Cc1ccco1)S(=O)(=O)c1ccc(-n2cnnn2)c(OC)c1	-	+	.	-	-	-
COc1cc2c(=O)n(Cc3ccccc3)c(=O)n(CC(=O)NCCc3ccccc3)c2cc1OC	.	+	-	-	-	-
O=C(NCCN1CCOCC1)N1CCOCC1	.	-	-	-	-	-
C=CC[C@@]1(C(=O)NCC(O)CO)N=C(c2ccc(OCCCO)cc2)O[C@@H]1c1ccccc1 (some centres undefined)	-	.	.	.	.	.
COCCNC(=O)C[C@@H]1C[C@@H]2c3cc(NC(=O)COC)ccc3O[C@@H]2[C@@H](CO)O1	-	.	.	.	.	.
COc1cccc(-c2ccc3n(c2=O)C[C@H]2[C@H](CO)[C@@H](C(=O)N(C)C)N(C(=O)C4CCC4)[C@@H]32)c1	-	.	.	.	.	.
Cc1cc(C)n2c(NC3CCCC3)c(-c3cc4ccccc4o3)nc2n1	-	-	.	.	-	-
O=C(NC1CCCCCCC1)C1CCN(c2nc3ccccc3o2)CC1	.	-	-	-	-	-
COc1cccc(N2CCN(S(=O)(=O)c3ccc4ccccc4c3)CC2)c1	-	-	.	-	-	-
O=C(Nc1cc(F)ccc1F)N[C@H]1CC[C@@H](CCn2cc(C3CC3)nn2)O[C@@H]1CO	-	.	.	.	.	.
CCOC(=O)CC(=O)CSc1nc(C)cc(-c2cccnc2)c1C#N	-	-	-	-	-	-
O=C(O)c1ccccc1Nc1ccc([N+](=O)[O-])cc1	-	-	-	-	+	-
COn1c(=O)c(-c2cccs2)[n+]([O-])c2ccccc21	.	-	-	-	.	.
COc1ccc(OC)c(-c2csc(NC(=O)Cc3cccs3)n2)c1	-	+	-	-	-	-
COc1ccc(CCN(C)c2ccc(S(=O)(=O)N3CCCC3)cc2[N+](=O)[O-])cc1OC	-	-	-	-	.	.
CCOC(=O)C1CCN(C(=O)CCc2nnc3ccc(NCc4ccco4)nn23)CC1	-	+	-	-	-	-
CCOc1ccc(NC(=S)N2c3ccccc3CC2C)cc1 (centres undefined)	-	-	-	-	-	-
O=C(OCc1ccccc1)c1ccccc1	-	-	-	-	.	.
O=C(Nc1cc(F)ccc1F)N1CC(=O)N2[C@H](C1)[C@@H](c1ccc(/C=C/c3ccccc3)cc1)[C@@H]2CO	-	.	.	.	.	.
C/C(Cc1ccccc1)=N\NC(=O)CNC(=O)c1ccc(Br)cc1	-	+	-	-	-	-
N#CCC(=O)Nc1ccc(C(=O)NCCC(c2ccccc2)c2ccccc2)cc1	-	+	-	-	-	-
SMILES	Casp6 inh	Myeloid diff MLP	T cell modulator	Vif inh	Myeloid diff	GFP autofluor
COc1ccc2c3c(n(C)c2c1)[C@@H](CO)N(Cc1cccc(Cl)c1)CC31CCN(C(=O)C2CC2)CC1	-	.	.	.	.	.
COc1ccccc1CNC(=O)C1CCCN(S(=O)(=O)c2ccc3c(c2)C(C)(C)C(=O)N3C)C1 (centres undefined)	-	-	-	-	-	-
COCC(=O)N1[C@H](CO)[C@@H](c2ccccc2)C12CN(C(=O)c1ccc(F)cc1)C2	-	.	.	.	.	.
C=CCNC(=O)NC(=O)COC(=O)/C=C/c1cccc([N+](=O)[O-])c1	-	-	-	-	.	.
C[C@@H]1CN([C@@H](C)CO)C(=O)CCCn2nncc2CO[C@@H]1CN(C)C(=O)Nc1cccc(Oc2ccccn2)c1	-	-	.	-	-	-
O=S(=O)(c1ccc2c(c1)OCCO2)N1CCN(c2nc3ccccc3s2)CC1	-	-	-	-	-	-
Oc1ccccc1N=Cc1ccc[nH]1	.	+	-	-	-	-
CO[C@H](CN(C)Cc1cc(F)ccc1F)[C@H](C)CN(C(=O)Nc1ccc(F)cc1)[C@H](C)CO	-	.	.	.	.	.

From PubChem
